ChEMBL document CHEMBL4002581, “Versiquinazolines A-K, Fumiquinazoline-Type Alkaloids from the Gorgonian-Derived Fungus Aspergillus versicolor LZD-14-1” (J Nat Prod, 2016)

Tests used:
Homo sapiens = species on record: Homo sapiens; assay: Inhibition of thioredoxin reductase (unknown origin) at 50 uM measured after 5 mins by DTNB reduction assay relative to control
Summary of the method: (§1)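 TrxR inhibition was screened at 50 μM as % inhibition, and IC50 values are reported in μM. Curcumin was run as positive control. The procedure follows a previously described method.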

A2780 = assay: Cytotoxicity against human A2780 cells by MTT assay; assay type: functional, cell-based
Summary of the method: (§2)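 Tetrazolium-based colorimetric (MTT) read-out of tumour-cell viability, run on A549 and A2780 lines.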

A549 = assay: Cytotoxicity against human A549 cells by MTT assay; assay type: functional, cell-based; summary of the method: as §2
[1] = Inhibition of thioredoxin reductase (unknown origin) measured after 5 mins by DTNB reduction assay; parameters: species or system Homo sapiens; summary of the method: as §1

| inhibition (Homo sapiens) [%] | IC50 [1] [µM] | SMILES | IC50 (A2780) [µM] | IC50 (A549) [µM] |
| --- | --- | --- | --- | --- |
| 25 |  | COc1cc(/C=C/C(=O)CC(=O)/C=C/c2ccc(O)c(OC)c2)ccc1O |  |  |
| 38 |  | C[C@H]1C(=O)N2c3ccccc3[C@@]3(O)C[C@H]4C(=O)N[C@H](c5nc6ccccc6c(=O)n54)N1[C@H]23 | > 50 | > 50 |
| 83 | 13 | COC(=O)[C@@H]1C[C@]2(O)c3ccccc3N3C(=O)C4(CC4)N([C@@H](OC)c4nc5ccccc5c(=O)n41)[C@H]32 | > 50 | > 50 |
| 55 |  | O=C1NCc2nc3c(O)cccc3c(=O)n2[C@H]1Cc1c[nH]c2ccccc12 | > 50 | > 50 |
| 27 |  | C[C@@H]1N[C@@H]2N(C1=O)c1ccccc1[C@@]2(O)C[C@H]1C(=O)NCc2nc3ccccc3c(=O)n21 | > 50 | > 50 |
| 43 |  | CC[C@H](C)[C@H]1C(=O)N2c3ccccc3[C@@]3(O)C[C@H]4C(=O)N[C@H](c5nc6ccccc6c(=O)n54)N1[C@H]23 | > 50 | > 50 |
| 64 | 20 | C[C@H]1C(=O)N2c3ccccc3[C@@]34C[C@H]5C(=O)N(CN1[C@H]23)[C@@H](O4)c1nc2ccccc2c(=O)n15 | > 50 | > 50 |
| 51 |  | O=C1NCc2nc3ccccc3c(=O)n2[C@H]1C[C@@]12OCN3[C@@H]1N(C(=O)C31CC1)c1ccccc12 | > 50 | > 50 |
| 13 |  | C=CC(C)(C)[C@@]12C=C(OC)C(=O)N3[C@@H](C)C(=O)N[C@]31N(OC)c1ccccc12 | > 50 | > 50 |
| 62 |  | CC[C@H](C)[C@@H]1C(=O)N2c3ccccc3[C@@]3(O)C[C@H](n4cnc5ccccc5c4=O)C(=O)N1[C@@H]23 | > 50 | > 50 |
| 47 |  | O=C1N[C@H]2O[C@@]3(C[C@@H]1n1c2nc2ccccc2c1=O)c1ccccc1N1C(=O)C2(CC2)N[C@H]13 | > 50 | > 50 |
| 17 |  | O=C1N[C@@H]2c3nc4ccccc4c(=O)n3[C@H]1C[C@]1(O)c3ccccc3N3C(=O)C4(CC4)N2[C@H]31 | > 50 | > 50 |
| 83 | 12 | O=C1[C@@H]2C[C@@]34O[C@@H](c5nc6ccccc6c(=O)n52)N1CN1[C@@H]3N(C(=O)C12CC2)c1ccccc14 | > 50 | > 50 |
| 76 | 13 | C=CC(C)(C)[C@@]12C=C(OC)C(=O)N3[C@@H](C)C(=O)N[C@]31N(O)c1ccccc12 | > 50 | > 50 |
| 28 |  | O=C1NCc2nc3ccccc3c(=O)n2[C@H]1C[C@]1(O)c2ccccc2N2C(=O)C3(CC3)N[C@H]21 | > 50 | > 50 |
